Data set [1] relates to LNCaP. Nature of the data set: SRB cytotoxicity assay, LNCaP prostate cancer cells. Format: cell-based, human. Conditions: read-out: IC50 ± SEM, LNCaP.
Data set [2] deals with PPC-1. Nature of the data set: SRB cytotoxicity assay, PPC-1 prostate cancer cells. Format: cell-based, human. To be noted: read-out: IC50 ± SEM, PPC-1. On the technique in general: The SRB assay estimates cell density from bound dye.
In data set [3] the test system is WM-164. Put plainly: SRB cytotoxicity assay, WM-164 melanoma cells. Type of data set: cell-based, human. Conditions: read-out: IC50 ± SEM, WM-164, 96 h treatment.
For data set [4], the system named is A375. Nature of the data set: SRB cytotoxicity assay, A375 melanoma cells. Type of data set: cell-based, human. Conditions: read-out: IC50 ± SEM, A375, 96 h treatment.
Data set [5] concerns DU 145. Put plainly: SRB cytotoxicity assay, DU 145 prostate cancer cells. Type of data set: cell-based, human. To be noted: read-out: IC50 ± SEM, DU 145.
The subject of data set [6] is PC-3. Nature of the data set: SRB cytotoxicity assay, PC-3 prostate cancer cells. Conditions: read-out: IC50 ± SEM, PC-3. Format: cell-based, human.
The subject of data set [7] is B16-F1. Put plainly: SRB cytotoxicity assay, B16-F1 mouse melanoma cells. To be noted: read-out: IC50 ± SEM, B16-F1, 96 h treatment. Type of data set: cell-based.
Data set [8] has as its system cancer cell lines. Type of data set: cell-based. Conditions: for antiproliferative activity: text summary of Tables 1–3; for activity relative to 47: IC50 values of Table 4; for IC50: read-out: activity/potency range across cancer cell lines.
Data set [9] can be described thus: Aqueous solubility, Multiscreen solubility filter plate with LC-MS/MS. Format: physicochemical. Conditions: for solubility compared with compound 1: Figure 3.
Data set [10] can be described thus: Rat pharmacokinetic study. Format: in vivo, Sprague–Dawley rats. To be noted: 10 mg/kg.
The subject of data set [11] is Bovine brain tubulin. Nature of the data set: In vitro tubulin polymerization assay. Conditions: 5 µM compound, 20 min incubation. Format: biochemical. The method in brief:
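Bovine brain tubulin (0.4 mg, >97% pure) combined with test compound in general tubulin buffer (80 mM PIPES, 2.0 mM MgCl₂, 0.5 mM EGTA, 1 mM GTP, pH 6.9) at 37 °C. Polymerization tracked as A340 read every 1 min over 20 min. Inhibition expressed against vehicle.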

Like-named read-outs stand apart in the source and are kept apart here.

For “3-(3,4,5-Trimethoxyphenylsulfinyl)biphenyl [Compound 25]”, the IC50 in [1] (SRB assay, 96 h treatment) is above 10 µM; in data set [2] (SRB assay, 96 h treatment), above 10 µM; in data set [3], above 10 µM; in [4], above 10 µM; in data set [5] (SRB assay, 96 h treatment), above 10 µM; in data set [6] (SRB assay, 96 h treatment) it was above 10 µM. Moreover, in [7], the IC50 was above 10 µM.
Regarding `COc1cc(C(=O)c2cc(-c3ccccc3)n[nH]2)cc(OC)c1OC` [Compound 9f, (3-Phenyl-1H–pyrazol-5-yl)(3,4,5-trimethoxyphenyl)methanone], the “antiproliferative activity” value in data set [8] is reported as “hundreds of nanomolar range”.
On to “(E)-2-Phenyl-4-(3,4,5-trimethoxystyryl)thiazole [Compound 21]”, for which the IC50 in data set [1] (SRB assay, 96 h treatment) is above 10 µM; in data set [2] (SRB assay, 96 h treatment), above 10 µM; in data set [3], 30.8 ± 12 µM; in data set [4], above 100 µM; in [5] (SRB assay, 96 h treatment) it was above 10 µM; in data set [6] (SRB assay, 96 h treatment) it was above 10 µM. Besides, the IC50 in [7] was determined as 32.8 ± 13 µM. In addition, in data set [8], the “antiproliferative activity” value is recorded as “lost activity”.
As for `CNCc1ccc(-c2nc(C(=O)c3cc(OC)c(OC)c(OC)c3)cs2)cc1.Cl` [Compound 40, (2-(4-((Methylamino)methyl)phenyl)thiazol-4-yl)(3,4,5-trimeth-oxyphenyl)methanone Hydrochloride], in data set [8], the “antiproliferative activity” value is “abrogated activity”.
With “3-(3,4,5-Trimethoxyphenylsulfonyl)biphenyl [Compound 24]”, the IC50 was above 10 µM in [1] (SRB assay, 96 h treatment); above 10 µM in data set [2] (SRB assay, 96 h treatment); above 10 µM in data set [3]; above 10 µM in data set [4]; above 10 µM in data set [5] (SRB assay, 96 h treatment); above 10 µM in [6] (SRB assay, 96 h treatment). In addition, in data set [7], the IC50 was above 10 µM.
For `COc1cc(C(=O)N2CCC(c3ccccc3)CC2)cc(OC)c1OC` [Compound 9i, (4-Phenylpiperidin-1-yl)(3,4,5-trimethoxyphenyl)methanone], the “antiproliferative activity” value in data set [8] is “totally abolished activity”.
On the same count and under the same terms, next, `COc1cc(C(=O)c2coc(-c3ccccc3)n2)cc(OC)c1OC` [Compound 6, (2R)-(2-Phenyl-oxazol-4-yl)-(3,4,5-trimethoxy-phenyl)-methanone]: “hundreds of nanomolar range”; `COc1cc(C(=O)C2COC(c3ccccc3)=N2)cc(OC)c1OC` (stereo in doubt) [Compound 5, (2R)-(2-Phenyl-4,5-dihydro-oxazol-4-yl)-(3,4,5-trimethoxy-phenyl)-methanone]: “hundreds of nanomolar range”.
In the case of `COc1cc(C(=O)c2csc(-c3ccc(CN(C)C)cc3)n2)cc(OC)c1OC.Cl` [Compound 42, (2-(4-((Dimethylamino)methyl)phenyl)thiazol-4-yl)(3,4,5-trimeth-oxyphenyl)methanone Hydrochloride], the “antiproliferative activity” value in data set [8] is on record as “abrogated activity”.
In the case of “Biphenyl-3-yl(3,4,5-trimethoxyphenyl)sulfane [Compound 23]”, the IC50 was 2.3 ± 0.2 µM in data set [1] (SRB assay, 96 h treatment); 2.3 ± 0.1 µM in [2] (SRB assay, 96 h treatment); 2 ± 1.2 µM in data set [3]; 1.6 ± 0.4 µM in data set [4]; above 10 µM in data set [5] (SRB assay, 96 h treatment); above 10 µM in data set [6] (SRB assay, 96 h treatment). Besides, the IC50 in data set [7] is 2.4 ± 0.9 µM.
Turning to `COc1cc(C(=O)c2csc(Nc3ccc(C)cc3)n2)cc(OC)c1OC.Cl` [Compound 46b, (2-(p-Tolylamino)thiazol-4-yl)(3,4,5-trimethoxyphenyl)methanone Hydrochloride Salt], in data set [8], the “activity relative to 47” value is on record as “over 20 fold” and the IC50 lay within 0.035 to 0.065 µM.
Consider `CO/N=C(/c1cc(OC)c(OC)c(OC)c1)c1csc(-c2ccccc2)n1` [Compound 13c, (Z)-(2-Phenylthiazol-4-yl)(3,4,5-trimethoxyphenyl)methanone O-Methyl Oxime], for which the IC50 in [2] (Homo sapiens, PPC-1, 96 h) was above 10 µM.
Regarding `CO/N=C(\c1cc(OC)c(OC)c(OC)c1)c1csc(-c2ccccc2)n1` [Compound 13d, (E)-(2-Phenylthiazol-4-yl)(3,4,5-trimethoxyphenyl)methanone O-Methyl Oxime], the IC50 was above 10 µM in data set [1] (Homo sapiens, LNCaP, 96 h) and above 10 µM in [6] (Homo sapiens, PC-3, 96 h).
Consider `COc1cc(C(=O)c2csc(Nc3ccc(F)cc3)n2)cc(OC)c1OC` [Compound 45c, (2-(p-Fluorophenylamino)thiazol-4-yl)(3,4,5-trimethoxyphenyl)-methanone], for which the “solubility compared with compound 1” value in data set [9] (PBS) is on record as “improved solubility”. Moreover, in data set [8], the IC50 lay in the range of 0.035 to 0.065 µM.
The term solubility denotes how much of the substance goes into solution per volume. Read a high solubility as a readily soluble substance. As for `COc1cc(C(=O)c2csc(-c3ccc(CN)cc3)n2)cc(OC)c1OC.Cl` [Compound 39, (2-(4-(Aminomethyl)phenyl)thiazol-4-yl)(3,4,5-trimethoxyphenyl)-methanone Hydrochloride], in data set [9] (PBS, HCl salt), the “increase in solubility compared with compound 1” value was “over 35 fold”. In [9] (phosphate buffered saline (PBS) buffer, pH 7.4), this compound came in with a solubility at […] of at least 35 µg/mL.
Regarding `COc1cc(C(=O)c2csc(-c3ccccc3)n2)cc(OC)c1OC` [Compound 1], the IC50 was determined as 0.043 ± 0.005 µM in data set [2] (Homo sapiens, PPC-1, 96 h) and 0.021 ± 0.001 µM in data set [6] (Homo sapiens, PC-3, 96 h).
For the compound “N-(3,4,5-Trimethoxyphenyl)biphenyl-3-sulfinamide [Compound 26]”, the IC50 in data set [1] (SRB assay, 96 h treatment) was above 10 µM; in [2] (SRB assay, 96 h treatment) it was above 10 µM; in data set [3] it was above 10 µM; in data set [4], above 10 µM; in data set [5] (SRB assay, 96 h treatment) it was above 10 µM; in data set [6] (SRB assay, 96 h treatment), above 10 µM. Also, the IC50 in [7] was above 10 µM.
For the compound `COc1cc(C(=O)c2csc(Nc3ccc(F)cc3)n2)cc(OC)c1OC.Cl` [Compound 46c, (2-(p-Fluorophenylamino)thiazol-4-yl)(3,4,5-trimethoxyphenyl)-methanone Hydrochloride Salt], the “increased exposure (AUC) by the oral route as compared to 1” value in data set [10] is “more than 4.3 fold”.
Regarding `COc1cc(C(=O)c2csc(Nc3ccccc3)n2)cc(OC)c1OC` [Compound 45a, (2-(Phenylamino)thiazol-4-yl)(3,4,5-trimethoxyphenyl)methanone], the “solubility compared with compound 1” value in data set [9] (PBS) is listed as “improved solubility”. Also, in data set [8], the “activity relative to 47” value was “over 20 fold” and the IC50 was 0.035 to 0.065 µM.
In the case of `COc1cc(C(=O)c2csc(-c3ccc4[nH]ccc4c3)n2)cc(OC)c1OC` [Compound 36, (2-(1H–Indol-5-yl)thiazol-4-yl)(3,4,5-trimethoxyphenyl)methanone], in data set [11], the “inhibition of tubulin polymerization as compared to vehicle” value came to 69%.
For the compound “(Z)-2-Phenyl-4-(3,4,5-trimethoxystyryl)thiazole [Compound 20]”, the IC50 in data set [1] (SRB assay, 96 h treatment) was above 10 µM; in [2] (SRB assay, 96 h treatment) it was above 10 µM; in data set [3], 10.6 ± 5.8 µM; in data set [4], 46.5 ± 23.3 µM; in [5] (SRB assay, 96 h treatment), above 10 µM; in data set [6] (SRB assay, 96 h treatment), above 10 µM. In addition, the IC50 in data set [7] came to 11 ± 2.8 µM. In data set [8], the “antiproliferative activity” value was “lost activity”.
For `COc1cc(C(=O)c2cccc(-c3ccccc3)c2)cc(OC)c1OC` [Compound 9a, Biphenyl-3-yl(3,4,5-trimethoxyphenyl)methanone], the “antiproliferative activity” value in [8] was “hundreds of nanomolar range”.
For the compound `COc1cc(/C(=N\N)c2csc(-c3ccccc3)n2)cc(OC)c1OC` [Compound 14b, (E)-4-(Hydrazono(3,4,5-trimethoxyphenyl)methyl)-2-phenylthiazole], in data set [5] (Homo sapiens, DU-145, 96 h), the IC50 was 1.21 µM.
For `COc1cc(/C(=N/O)c2csc(-c3ccccc3)n2)cc(OC)c1OC` [Compound 13a, (Z)-(2-Phenylthiazol-4-yl)(3,4,5-trimethoxyphenyl)methanoneOxime], the “activity of syn-isomer relative to anti isomer 13b” value in data set [8] (13a vs 13b) is 10 fold.
In the case of `COc1cc(/C(=N\C#N)c2csc(-c3ccccc3)n2)cc(OC)c1OC` [Compound 16, N-((2-Phenylthiazol-4-yl)(3,4,5-trimethoxyphenyl)methylene)cyanamide], the IC50 in [8] fell in the range of 0.02 to 0.06 µM.

Values taken from paper PMC4755333 (Journal of medicinal chemistry, 2011).
